Test results published in ChEMBL document CHEMBL1140210, “In pursuit of natural product leads: synthesis and biological evaluation of 2-[3-hydroxy-2-[(3-hydroxypyridine-2-carbonyl)amino]phenyl]benzoxazole-4-carboxylic acid (A-33853) and its analogues: discovery of N-(2-benzoxazol-2-ylphenyl)benzamides as novel antileishmanial chemotypes” (J Med Chem, 2008).
Activity calls are given as the source filed them. The calls are words filed in the database; no cut-off is given here.

Key:
[1] = system: Leishmania donovani; test: Antileishmanial activity against Leishmania donovani MHOM/ET/67/L82 at 0.8 ug/mL; type: functional
[2] = system: L6; test: Cytotoxicity against rat L6 cells; type: cell-based; settings: for Activity: rat, l6; for IC50: Rattus norvegicus, L6
[3] = Selectivity index, ratio of IC50 for rat L6 cells to IC50 for Leishmania donovani MHOM/ET/67/L82; type: toxicity, cell-based; settings: read-out: Ratio IC50
[4] = system: Leishmania donovani; test: Antileishmanial activity against Leishmania donovani MHOM/ET/67/L82; type: functional, organism-based
Summary of the method: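 Tested on axenic amastigote cultures of L. donovani strain MHOM/ET/67/L82. Activity is reported as IC50.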

[5] = system: Leishmania donovani; test: Antiparasitic activity against Leishmania donovani amastigote in mouse peritoneal macrophages assessed as reduction of parasite burden at 10 ug/mL after 96 hrs; type: functional, organism-based
[6] = system: Trypanosoma cruzi; test: Antitrypanosomal activity against Trypanosoma cruzi Tulahuen C2C4 at 4.8 ug/mL; type: functional
[7] = system: Plasmodium falciparum; test: Antimalarial activity against chloroquine and pyrimethamine-resistant Plasmodium falciparum K1 at 4.8 ug/mL; type: functional
[8] = system: Leishmania donovani; test: Antileishmanial activity against Leishmania donovani MHOM/ET/67/L82 at 4.8 ug/mL; type: functional

IC50 [4] [nM] | Structure (SMILES) | inhibition at 0.8 µg/mL [1] [%] | Activity [2] | selectivity ratio [3] | IC50 [2] [µM] | Activity [5] | inhibition at 4.8 µg/mL [6] [%] | inhibition at 4.8 µg/mL [7] [%] | inhibition at 4.8 µg/mL [8] [%]
– | O=C(Nc1c(O)cccc1-c1nc2c(C(=O)O)cccc2o1)c1cc(O)c(O)c(O)c1 | < 30 | Not Traceable | – | – | – | – | – | –
– | O=C(Nc1c(O)cccc1-c1nc2c(C(=O)O)cccc2o1)c1cccnc1Cl | < 30 | Not Traceable | – | – | – | – | – | –
1170 | O=C(Nc1c(O)cccc1-c1nc2c(C(=O)O)cccc2o1)c1cc(-c2ccccc2)nc2ccccc12 | – | – | 92 | 108 | – | – | – | –
– | Cc1cc(C(=O)Nc2c(O)cccc2-c2nc3c(C(=O)O)cccc3o2)no1 | < 30 | Not Traceable | – | – | – | – | – | –
310 | O=C(Nc1c(O)cccc1-c1nc2c(C(=O)O)cccc2o1)c1ccccn1 | – | – | 99 | 30.6 | inactive | – | – | –
1900 | O=C(Nc1c(O)cccc1-c1nc2c(C(=O)O)cccc2o1)c1ccc(F)c(F)c1F | – | – | 111 | 210 | – | – | – | –
850 | O=C(Nc1c(O)cccc1-c1nc2c(C(=O)O)cccc2o1)c1ccccc1O | – | – | 100 | 85.1 | inactive | – | – | –
520 | O=C(Nc1c(O)cccc1-c1nc2c(C(=O)O)cccc2o1)c1ncccc1F | – | – | 392 | 204 | inactive | – | – | –
1930 | O=C(Nc1c(O)cccc1-c1nc2c(C(=O)O)cccc2o1)c1cccc(Cl)c1 | – | – | 74 | 143 | – | – | – | –
510 | O=C(Nc1c(O)cccc1-c1nc2c(C(=O)O)cccc2o1)c1cnccn1 | – | – | 185 | 94.4 | inactive | – | – | –
– | CCCCCCCCCCCCCCCCOP(=O)([O-])OCC[N+](C)(C)C [MILTEFOSINE] | – | – | 565 | 147 | – | – | – | –
– | COc1cccc(-c2nc3c(C(=O)O)cccc3o2)c1NC(=O)c1cccnc1Cl | < 30 | Not Traceable | – | – | – | – | – | –
4360 | O=C(Nc1c(O)cccc1-c1nc2c(C(=O)O)cccc2o1)c1cccnc1 | – | – | 55 | 240 | – | – | – | –
930 | O=C(Nc1c(O)cccc1-c1nc2c(C(=O)O)cccc2o1)c1cc(-c2ccccc2)on1 | – | – | 152 | 141 | inactive | – | – | –
1730 | O=C(Nc1c(O)cccc1-c1nc2c(C(=O)O)cccc2o1)c1ccccc1 | – | – | > 138 | > 240 | – | – | – | –
680 | O=C(Nc1c(O)cccc1-c1nc2c(C(=O)O)cccc2o1)c1cc2ccccc2[nH]1 | – | – | 312 | 212 | inactive | – | – | –
3070 | COc1cccc(-c2nc3c(C(=O)O)cccc3o2)c1NC(=O)c1cc2ccccc2[nH]1 | – | – | 69 | 211 | – | – | – | –
960 | O=C(Nc1ccccc1-c1nc2c(C(=O)O)cccc2o1)c1ccccc1 | – | – | 118 | 114 | inactive | – | – | –

Structure (SMILES) | IC50 [4] [nM] | inhibition at 0.8 µg/mL [1] [%] | Activity [2] | selectivity ratio [3] | IC50 [2] [µM] | Activity [5] | inhibition at 4.8 µg/mL [6] [%] | inhibition at 4.8 µg/mL [7] [%] | inhibition at 4.8 µg/mL [8] [%]
O=C(Nc1c(O)cccc1-c1nc2c(C(=O)O)cccc2o1)c1ncccc1O | 80 | 100 | – | 185 | 14.2 | – | 96 | 97 | 100
